Assay results as given in ChEMBL document CHEMBL1155895, “(9S)-9-(2-hydroxy-4,4-dimethyl-6-oxo-1-cyclohexen-1-yl)-3,3-dimethyl-2,3,4,9-tetrahydro-1H-xanthen-1-one, a selective and orally active neuropeptide Y Y5 receptor antagonist” (J Med Chem, 2008).

Tests used:
[1] = target: T1, Neuropeptide Y receptor type 5 (Homo sapiens, UniProt Q15761); assay: Displacement of [125I]PYY from human recombinant neuropeptide Y5 receptor expressed in thymidine kinase deficient […]; assay type: cell-based
T1 sequence (Q15761 whole entry): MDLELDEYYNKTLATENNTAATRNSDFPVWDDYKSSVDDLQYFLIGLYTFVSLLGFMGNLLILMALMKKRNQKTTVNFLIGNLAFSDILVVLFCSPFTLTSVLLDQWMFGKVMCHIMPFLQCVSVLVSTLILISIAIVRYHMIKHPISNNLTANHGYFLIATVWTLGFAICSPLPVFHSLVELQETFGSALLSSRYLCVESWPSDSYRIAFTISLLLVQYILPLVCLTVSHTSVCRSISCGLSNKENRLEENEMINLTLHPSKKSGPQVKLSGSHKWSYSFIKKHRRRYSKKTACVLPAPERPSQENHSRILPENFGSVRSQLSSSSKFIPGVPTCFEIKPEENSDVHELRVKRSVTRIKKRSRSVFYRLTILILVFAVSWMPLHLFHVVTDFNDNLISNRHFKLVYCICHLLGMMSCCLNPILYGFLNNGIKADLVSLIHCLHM

[2] = target: T1, Neuropeptide Y receptor type 5; assay: Antagonist activity at human recombinant neuropeptide Y5 receptor expressed in CHO cells coexpressing Gqi5 assessed as inhibition of neuropeptide Y-induced increase in intracellular calcium concentration; assay type: functional, cell-based
Procedure, shortened: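 Human recombinant Y5 receptor co-expressed with Gqi5 in CHO cells. Cells stimulated with 100 nM NPY. Antagonism read as inhibition of the NPY-evoked intracellular Ca2+ rise, reported as IC50.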

[3] = Fraction unbound in Sprague-Dawley rat plasma at 10 mg/kg, po; assay type: ADME, organism-based; set-up: dose 10 mg/kg, route oral
[4] = Ratio of drug level in brain to plasma in Sprague-Dawley rat at 10 mg/kg, po; assay type: ADME, organism-based; set-up: dose 10 mg/kg, route oral
[5] = target: T2, Neuropeptide Y receptor type 1 (Homo sapiens, UniProt P25929); assay: Inhibition of human neuropeptide Y1 receptor
T2 sequence (P25929 whole entry): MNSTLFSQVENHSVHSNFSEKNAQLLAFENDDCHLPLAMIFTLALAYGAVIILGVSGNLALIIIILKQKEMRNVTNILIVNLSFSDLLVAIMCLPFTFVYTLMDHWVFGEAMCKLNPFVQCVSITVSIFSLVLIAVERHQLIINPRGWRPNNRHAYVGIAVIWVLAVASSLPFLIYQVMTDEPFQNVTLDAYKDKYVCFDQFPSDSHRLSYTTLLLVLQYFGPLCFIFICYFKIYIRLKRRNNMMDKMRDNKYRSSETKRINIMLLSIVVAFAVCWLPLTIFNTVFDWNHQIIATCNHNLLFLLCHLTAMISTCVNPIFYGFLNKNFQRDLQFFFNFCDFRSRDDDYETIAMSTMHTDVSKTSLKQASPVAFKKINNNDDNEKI

[6] = target: T3, Neuropeptide Y receptor type 2 (Homo sapiens, UniProt P49146); assay: Inhibition of human neuropeptide Y2 receptor
T3 sequence (P49146 whole entry): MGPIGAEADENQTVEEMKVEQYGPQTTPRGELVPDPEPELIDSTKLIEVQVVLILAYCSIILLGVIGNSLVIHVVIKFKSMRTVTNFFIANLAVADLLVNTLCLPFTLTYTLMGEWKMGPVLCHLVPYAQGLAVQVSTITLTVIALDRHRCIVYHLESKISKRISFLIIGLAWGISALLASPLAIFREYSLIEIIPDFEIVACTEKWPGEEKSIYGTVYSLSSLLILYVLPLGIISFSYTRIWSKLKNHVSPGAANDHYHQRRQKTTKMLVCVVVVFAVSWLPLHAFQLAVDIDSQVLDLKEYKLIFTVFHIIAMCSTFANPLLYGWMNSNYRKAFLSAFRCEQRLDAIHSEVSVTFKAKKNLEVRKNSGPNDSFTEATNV

[7] = target: Neuropeptide Y receptor type 4 (Homo sapiens, UniProt P50391); assay: Inhibition of human neuropeptide Y4 receptor
[8] = Tmax in Sprague-Dawley rat at 10 mg/kg, po; assay type: ADME, organism-based; set-up: dose 10 mg/kg, route oral; conditions: in vivo
Procedure, shortened: (§1)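 SD rats dosed orally with 10 mg/kg, as either the single enantiomer or the racemate; n = 3 animals per dose. Plasma levels of both enantiomers followed over time to build concentration–time profiles, from which PK parameters were taken.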

[9] = Cmax in Sprague-Dawley rat at 10 mg/kg, po; assay type: ADME, organism-based; set-up: dose 10 mg/kg, route oral; conditions: in vivo; procedure, shortened: as §1
[10] = Half life in Sprague-Dawley rat at 10 mg/kg, po; assay type: ADME, organism-based; set-up: dose 10 mg/kg, route oral; conditions: in vivo; procedure, shortened: as §1
[11] = system: Mus musculus; assay: Toxicity in ICR mouse assessed as gross behavioral adverse effects at 150 mg/kg, po; assay type: organism-based; set-up: dose 150 mg/kg, route oral; conditions: in vivo
Procedure, shortened: (§2)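 Mice were given a single oral dose of 150 mg/kg and observed for gross behaviour. The scored signs were psychomotor activity, motor activity, muscle tone, CNS excitation, autonomic responses and reflexes. Deaths were recorded at any time after dosing. This was run as a gross-behaviour screen before the in vivo efficacy studies.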

[12] = system: Mus musculus; assay: Toxicity in ICR mouse assessed as mortality at 150 mg/kg, po; assay type: organism-based; set-up: dose 150 mg/kg, route oral; conditions: in vivo; procedure, shortened: as §2
[13] = system: Rattus norvegicus; assay: Inhibition of D-Trp34-NPY-induced food intake in po dosed Sprague-Dawley rat; assay type: functional, organism-based

Chain of Neuropeptide Y receptor type 4 (P50391 whole entry): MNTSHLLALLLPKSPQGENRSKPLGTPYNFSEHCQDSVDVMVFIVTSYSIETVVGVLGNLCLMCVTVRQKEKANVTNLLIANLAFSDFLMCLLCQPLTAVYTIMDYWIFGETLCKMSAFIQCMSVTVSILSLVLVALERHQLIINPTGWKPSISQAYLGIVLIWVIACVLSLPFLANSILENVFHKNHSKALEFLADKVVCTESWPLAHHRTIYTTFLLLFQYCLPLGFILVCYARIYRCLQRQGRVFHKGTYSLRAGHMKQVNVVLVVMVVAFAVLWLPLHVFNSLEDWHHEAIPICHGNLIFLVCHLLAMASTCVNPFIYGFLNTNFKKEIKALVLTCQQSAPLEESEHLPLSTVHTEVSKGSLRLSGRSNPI

Row | Ki [1] | IC50 [2] | SMILES | also measured
1 | 36 nM | 111 nM | Cc1ccc2c(c1)OC1=C(C(=O)CC(C)(C)C1)C2C1=C(O)CC(C)(C)CC1=O (configuration not stated) | 
2 | 197 nM |  | CC1(C)CC(=O)C(C2C3=C(CC(C)(C)CC3=O)Oc3ccc(Cl)cc32)=C(O)C1 (configuration not stated) | 
3 | 590 nM |  | COc1ccc2c(c1)C(C1=C(O)CC(C)(C)CC1=O)C1=C(CC(C)(C)CC1=O)O2 (configuration not stated) | 
4 | 36 nM | 81 nM | CC1(C)CC(=O)C(C2C3=C(CC(C)(C)CC3=O)Oc3cc(Br)ccc32)=C(O)C1 (configuration not stated) | 
5 | 2170 nM |  | COc1cccc2c1OC1=C(C(=O)CC(C)(C)C1)C2C1=C(O)CC(C)(C)CC1=O (configuration not stated) | 
6 | 34 nM | 73 nM | CC1(C)CC(=O)C(C2C3=C(CC(C)(C)CC3=O)Oc3c(F)cccc32)=C(O)C1 (configuration not stated) | 
7 | 81 nM |  | CC1(C)CC(=O)C(C2C3=C(CC(C)(C)CC3=O)Oc3ccc(F)cc32)=C(O)C1 (configuration not stated) | 
8 | 14 nM | 45 nM | O=C1CC2(CCC2)CC(O)=C1C1C2=C(CC3(CCC3)CC2=O)Oc2ccccc21 (configuration not stated) | 
9 | 24 nM | 109 nM | O=C1CC2(CCCCC2)CC(O)=C1C1C2=C(CC3(CCCCC3)CC2=O)Oc2ccccc21 (configuration not stated) | 
10 | 41 nM |  | CCc1ccc2c(c1)OC1=C(C(=O)CC(C)(C)C1)C2C1=C(O)CC(C)(C)CC1=O (configuration not stated) | 
11 | 71 nM |  | CC1(C)CC(=O)C(C2C3=C(CC(C)(C)CC3=O)Oc3c(Cl)cccc32)=C(O)C1 (configuration not stated) | 
12 | > 1000 nM | 343 nM | CC1(C)CC(=O)C([C@@H]2C3=C(CC(C)(C)CC3=O)Oc3ccccc32)=C(O)C1 | fraction unbound [3]: 0.1; Kp [4]: 0.1
13 | 93 nM |  | COc1ccc2c(c1)OC1=C(C(=O)CC(C)(C)C1)C2C1=C(O)CC(C)(C)CC1=O (configuration not stated) | 
14 | 17 nM | 58 nM | O=C1CC2(CCCC2)CC(O)=C1C1C2=C(CC3(CCCC3)CC2=O)Oc2ccccc21 (configuration not stated) | 
15 | 34 nM | 82 nM | CC1(C)CC(=O)C(C2C3=C(CC(C)(C)CC3=O)Oc3cc(Cl)ccc32)=C(O)C1 (configuration not stated) | 
16 | 833 nM |  | CCOc1ccc2c(c1)OC1=C(C(=O)CC(C)(C)C1)C2C1=C(O)CC(C)(C)CC1=O (configuration not stated) | 
17 | 14 nM | 34 nM | CC1(C)CC(=O)C([C@H]2C3=C(CC(C)(C)CC3=O)Oc3ccccc32)=C(O)C1 | Tmax [8]: 0.5 h; Cmax [9]: 2500 nM; half-life [10]: 2.7 h; fraction unbound [3]: 0.27; Kp [4]: 0.34; Activity [13]: Dose-dependent effect
18 | 20 nM | 90 nM | CCC1(CC)CC(=O)C(C2C3=C(CC(CC)(CC)CC3=O)Oc3ccccc32)=C(O)C1 (configuration not stated) | 
19 | > 1000 nM |  | COc1cccc2c1C(C1=C(O)CC(C)(C)CC1=O)C1=C(CC(C)(C)CC1=O)O2 (configuration not stated) | 
20 | > 1000 nM |  | O=C1CCCC(O)=C1C1C2=C(CCCC2=O)Oc2ccccc21 (configuration not stated) | 
21 | 193 nM |  | CC1CC(=O)C(C2C3=C(CC(C)CC3=O)Oc3ccccc32)=C(O)C1 (configuration not stated) | 
22 | 29 nM | 63 nM | CC1(C)CC(=O)C(C2C3=C(CC(C)(C)CC3=O)Oc3cc(F)ccc32)=C(O)C1 (configuration not stated) | 

Row | SMILES | Ki [1] | IC50 [2] | also measured
23 | CC1(C)CC(=O)C(C2C3=C(CC(C)(C)CC3=O)Oc3ccccc32)=C(O)C1 (racemic) | 33 nM | 61 nM | IC50 [5]: > 10000 nM; IC50 [6]: > 10000 nM; IC50 [7]: > 10000 nM; Tmax [8]: 1 h; Cmax [9]: 2400 nM; half-life [10]: 5.2 h; Activity [11]: Non-toxic; Activity [12]: Non-toxic; Activity [13]: Dose-dependent effect
